Experimental data from ChEMBL document CHEMBL1127466, “Synthesis and opioid activity of 7-oxygenated 2,3,4,4a,5,6,7,7a-octahydro-1H-benzofuro[3,2-e]isoquinolin-9-ols” (J Med Chem, 1994).

Legend:
Mus musculus [1] = assay: In vivo analgesic activity was measured by using Antiphenyl quinone Writhing(PQW) test after subcutaneous administration; format: functional; conditions: sc
Outline: (§1)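 Fasted male CFI mice, 18–23 g, given coded doses of test compound, then phenylquinone 1.25 mg/kg ip 5 min before the designated test time. Analgesia is scored as complete blockade of writhing over a 10-min observation period starting at test time.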

Mus musculus [2] = assay: Narcotic antagonism was measured by using Anti-Straub tail (AST) test after subcutaneous administration; format: functional; conditions: sc
Outline: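 Fasted male CFI mice, 18–23 g, given coded doses of test compound, then desonitazene 0.08 mg/kg ip 5 min before the designated test time. Antagonism is scored as complete blockade of the Straub tail response over a 5-min observation period starting at test time.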

Mu-type opioid receptor = Mu-type opioid receptor (Cavia porcellus, UniProt P97266); assay: […]; format: organism-based
Outline: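 Brain membranes come from male Hartley guinea pigs, 250–300 g. Values are the mean of three experiments, each done in duplicate.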

[3] = molecular target: Kappa-type opioid receptor (Cavia porcellus, UniProt P41144); assay: biochemical; format: organism-based
Mus musculus [4] = assay: In vivo analgesic activity was measured by using Antiphenyl quinone Writhing(PQW) test after subcutaneous administration; Inactive; format: functional; conditions: sc; outline: as §1
Cavia porcellus [5] = species on record: Cavia porcellus; assay: Ke value was measured as concentration of antagonist/ (IC50 ratio - 1); format: functional
Outline: (§2)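 Ileum strips in the electrically stimulated guinea pig ileum set-up, 37 °C Krebs-Tris. […] IC50 ratio is IC50 with antagonist divided by control IC50 in the same preparation. Ke = [antagonist]/(IC50 ratio – 1).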

Cavia porcellus [6] = species on record: Cavia porcellus; assay: Opioid agonistic activity was measured by using Guinea pig ileum bioassay; format: functional
Outline: (§3)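 Longitudinal muscle strips from male Hartley guinea pig ileum (250–400 g) in Krebs-Tris at 37 °C, oxygenated. Stimulated electrically at 0.1 Hz, 0.8 ms, supramaximal voltage, under 1 g resting tension. Contractions recorded isometrically after 90 min equilibration, with cumulative dose–response curves for inhibition. Partial agonist response is taken at 1 μM.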

[7] = Ratio between IC50 of the agonist in presence of naloxone and IC50 of the control; format: functional; outline: as §2
Cavia porcellus [8] = species on record: Cavia porcellus; assay: Partial agonist potency at 1 uM was measured using Guinea pig ileum preparation; format: functional; outline: as §3
Cavia porcellus [9] = species on record: Cavia porcellus; assay: Ke value was measured as antagonist/ (IC50 ratio - 1); format: functional; outline: as §2
[10] = molecular target: Kappa-type opioid receptor (Cavia porcellus) (UniProt P41144); assay: (§4) Opioid antagonistic activity was measured against kappa receptor in guinea pig ileal preparation using US-50488 as agonist; format: functional
Outline: (§5)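 Electrically stimulated guinea pig ileum longitudinal muscle strips. After control agonist curves and washout, the test antagonist is applied at 3 nM for 30 min. […] Ke = [antagonist]/(IC50 ratio – 1).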

[11] = molecular target: Mu-type opioid receptor (Cavia porcellus) (UniProt P97266); assay: (§6) Opioid antagonistic activity was measured against mu receptor in guinea pig ileal preparation using morphine as agonist; format: functional; outline: as §5
[12] = as §6; format: functional; outline: as §5
[13] = as §4; format: functional; outline: as §5

Mu-type opioid receptor, sequence (P97266 whole entry): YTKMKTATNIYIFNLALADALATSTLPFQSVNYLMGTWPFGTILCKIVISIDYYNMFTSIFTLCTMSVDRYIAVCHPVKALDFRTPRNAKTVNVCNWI
Kappa-type opioid receptor, sequence (P41144 whole entry): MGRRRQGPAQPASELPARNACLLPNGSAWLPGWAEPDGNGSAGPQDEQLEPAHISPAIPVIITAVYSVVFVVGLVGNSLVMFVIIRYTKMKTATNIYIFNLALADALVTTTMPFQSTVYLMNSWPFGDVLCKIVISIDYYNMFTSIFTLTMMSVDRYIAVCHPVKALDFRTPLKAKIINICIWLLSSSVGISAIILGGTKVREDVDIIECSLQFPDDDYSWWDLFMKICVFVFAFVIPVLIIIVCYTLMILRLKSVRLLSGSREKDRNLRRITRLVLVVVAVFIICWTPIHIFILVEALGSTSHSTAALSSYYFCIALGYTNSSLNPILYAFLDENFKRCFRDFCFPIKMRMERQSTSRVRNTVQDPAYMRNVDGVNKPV
Mu-type opioid receptor (Cavia porcellus), sequence (P97266 whole entry): as the sequence (P97266 whole entry) above
Kappa-type opioid receptor (Cavia porcellus), sequence (P41144 whole entry): as the sequence (P41144 whole entry) above

| Structure (SMILES) | ED50 (Mus musculus [1]) [mg/kg] | ED50 (Mus musculus [2]) [mg/kg] | Ki (Mu-type opioid receptor) [nM] | Ki [3] [nM] | ED50 (Mus musculus [4]) [mg/kg] | also measured |
| --- | --- | --- | --- | --- | --- | --- |
| Oc1cccc2c1O[C@H]1CCC[C@H]3CN(CC4CC4)CC[C@@]231 | 0.025 | 0.018 | 0.57 | 1.2 |  |  |
| O=C1CC[C@H]2CN(CC3CC3)CC[C@@]23c2cccc(O)c2O[C@@H]13 | 0.15 | 0.022 | 0.25 | 1.73 |  |  |
| O=C1CC[C@@H]2CN(CC3CC3)CC[C@@]23c2cccc(O)c2O[C@@H]13 |  | 1 | 19 | 62 | > 5.4 |  |
| C=CCN1CC[C@]23c4c5ccc(O)c4O[C@H]2C(=O)CC[C@@]3(O)[C@H]1C5 [NALOXONE] |  | 0.02 |  |  | > 100 |  |
| COc1cccc2c1O[C@H]1C(=O)CC[C@H]3CN(CC4CC4)CC[C@@]231 | 0.93 | 0.34 | 76 | 1760 |  |  |
| COc1cccc2c1O[C@H]1[C@@H](O)CC[C@H]3CN(CC4CC4)CC[C@@]231 | 3 | 1.4 | 29 | 140 |  |  |
| CN1CC[C@]23c4cccc(O)c4O[C@H]2C(=O)CC[C@H]3C1 | 0.4 | 1.4 | 7.8 | 186 |  |  |
| Oc1cccc2c1O[C@H]1[C@@H](O)CC[C@H]3CN(CC4CC4)CC[C@@]231 | 0.37 | 0.55 | 1.4 | 4.9 |  | Ke (Cavia porcellus [5]): 14.1 nM; IC50 (Cavia porcellus [6]): 2.8 nM; Ratio [7]: 8.1 |
| Oc1cccc2c1O[C@H]1[C@H](O)CC[C@@H]3CN(CC4CC4)CC[C@@]231 |  | 0.8 | 3.9 | 12 | > 4 | Max response (Cavia porcellus [8]): 78%; Ke (Cavia porcellus [9]): 13.3 nM; Ke [10]: 2.3 nM; Ke [11]: 0.57 nM; Ratio [12]: 6.3; Ratio [13]: 2.3; Ratio [7]: 8.5 |
